Test results reported in article PMC3529145 (Bioconjugate chemistry, 2012).
No end group written: not given here.

Key:
Format in all cases: in vivo, mouse
LNCaP tumor = test: Small-animal PET imaging, LNCaP tumor xenograft; details: for radioactivity accumulation in LNCaP tumor (PET): PET ROI analysis, i.v. tail vein, dual tumor bearing mice n = 4
In short: (§1)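 Male athymic nude mice carried LNCaP (right shoulder, implanted 14 days earlier) and PC-3 (left shoulder) xenografts, each 100–200 mm3 (n = 4). Dosing was by tail vein: 160–170 μCi of labelled peptide in 200 μL 3% EtOH/saline, or 260 μCi of control peptide in 200 μL PBS. Static 15-min microPET scans were taken at 2 and 4 h under isoflurane. Decay-corrected ROI values were expressed as %ID/g by phantom calibration.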

PC-3 tumor = test: Small-animal PET imaging, PC-3 tumor xenograft; details: PET ROI analysis, i.v. tail vein, dual tumor bearing mice n = 4
In short: as §1

LNCaP tumors = test: Postmortem biodistribution, LNCaP tumor uptake and tumor-to-tissue ratios; details: for LNCaP Tumor/kidney ratio: biodistribution

Substance | radioactivity accumulation in LNCaP tumor (PET) (LNCaP tumor; 2 h p.i.) | radioactivity accumulation in LNCaP tumor (PET) (LNCaP tumor; 4 h p.i.) | radioactivity accumulation in PC-3 tumor (PET) (PC-3 tumor; 2 h p.i.) | radioactivity accumulation in PC-3 tumor (PET) (PC-3 tumor; 4 h p.i.) | LNCaP Tumor/kidney ratio (LNCaP tumors; 2 h p.i.) | LNCaP Tumor/kidney ratio (LNCaP tumors; 4 h p.i.) | LNCaP Tumor/liver ratio (LNCaP tumors; mouse, in vivo) | tumor accumulation observed by PET (in words) (LNCaP tumor; PET images of mice bearing LNCaP and PC-3 tumors, negative control) | LNCaP Tumor/blood ratio (LNCaP tumors; mouse, in vivo) | LNCaP Tumor/muscle ratio (LNCaP tumors; mouse, in vivo)
ACEQNPIYWARYADWLFTTPLLLLDLALLVDADEGTG-CO2H [[^18F]-4a] | 8.3 ± 1.5 %ID/g | 8.5 ± 1.3 %ID/g | 4.2 ± 0.4 %ID/g | 5.4 ± 0.5 %ID/g | 0.3 | 0.3 | 0.2 |  |  | 
ACEQNPIYWARYAKWLFTTPLLLLKLALLVDADEGTG-OH [[^18F]-5] |  |  |  |  | 0.4 |  | 0.2 | lack of any tumor accumulation | 0.1 | 0.4
